Results taken from ChEMBL document CHEMBL1129239, “Synthesis and structure--activity relationships of fused imidazopyridines: a new series of benzodiazepine receptor ligands” (J Med Chem, 1996).
Calls of active or inactive are those of the source. No cut-off for these calls is given here.

What was measured:
[1] = organism: Mus musculus; experiment: Activity in mouse pentylenetetrazole convulsant test.; assay type: functional
Outline: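 Male mice, 8-16 per group. Test compound dosed orally 1 h before sc PTZ, either a convulsive 125 mg/kg (protection) or a subconvulsive 75 or 90 mg/kg (potentiation). Animals were watched 2 h for tonic convulsions and death. ED50 came from probit analysis.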

[2] = molecular target: GABA-A receptor; anion channel; experiment: Displacement of [3H]diazepam from rat cerebral cortex benzodiazepine receptor; assay type: tissue-based
[3] = tested on: Mus musculus; experiment: Agonist activity was evaluated by mouse pentylenetetrazole (PTZ) convulsant test after p.o. administration; settings: po
[4] = tested on: Mus musculus; experiment: Inverse agonist activity was evaluated by mouse pentylenetetrazole (PTZ) proconvulsant activity test; by administering 75 mg/kg convulsive dose of PTZ, 1 hr after oral administration of test compound; assay type: functional
Outline: (§1)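 Male mice, 8-16 per group. Test compound given po, followed 1 h later by a subconvulsive dose of PTZ (75 mg/kg sc). Tonic convulsions and death were scored over a 2-h observation.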

[5] = tested on: Mus musculus; experiment: Inverse agonist activity was evaluated by mouse pentylenetetrazole (PTZ) proconvulsant activity test; by peroral administration of 90 mg/kg convulsive dose of PTZ.; assay type: functional; settings: route oral
[6] = tested on: Mus musculus; experiment: Inverse agonist activity was evaluated by Mouse pentylenetetrazole (PTZ) proconvulsant activity test at 50 mg/kg by administering 75 mg/kg convulsive dose of PTZ, 1 hr after oral administration of test compound; assay type: functional; outline: as §1
[7] = tested on: Mus musculus; experiment: Inverse agonist activity was evaluated by Mouse pentylenetetrazole (PTZ) proconvulsant activity test at 22.39-75 mg/kg by peroral administration of 90 mg/kg convulsive dose of PTZ.; assay type: functional; settings: route oral
[8] = tested on: Mus musculus; experiment: Inverse agonist activity was evaluated by mouse pentylenetetrazole (PTZ) proconvulsant activity test; by peroral administration of 90 mg/kg convulsive dose of PTZ; inactive to 10 mg/kg administered intravenously; assay type: functional, organism-based
[9] = tested on: Mus musculus; experiment: Agonist activity was evaluated by mouse pentylenetetrazole (PTZ) convulsant test; inactive to 10 mg/kg administered intravenously; assay type: functional, organism-based; design: dose 10 mg/kg
[10] = tested on: Mus musculus; experiment: Inverse agonist activity was evaluated by mouse pentylenetetrazole (PTZ) proconvulsant activity test at 10 mg/kg by peroral administration of 90 mg/kg convulsive dose of PTZ.; assay type: functional
[11] = tested on: Mus musculus; experiment: Inverse agonist activity was evaluated by mouse pentylenetetrazole (PTZ) proconvulsant activity test at 6.7-16.7 mg/kg by peroral administration of 90 mg/kg convulsive dose of PTZ; assay type: functional; settings: route oral
[12] = tested on: Mus musculus; experiment: Inverse agonist activity was evaluated by mouse pentylenetetrazole (PTZ) proconvulsant activity test; by administering 75 mg/kg convulsive dose of PTZ, 1 hr after oral administration of test compound; In active to 10 iv; assay type: functional, organism-based; design: dose 75 mg/kg; outline: as §1
[13] = tested on: Mus musculus; experiment: Inverse agonist activity was evaluated by Mouse pentylenetetrazole (PTZ) proconvulsant activity test; by administering 75 mg/kg convulsive dose of PTZ, 1 hr after oral administration of test compound; assay type: functional; outline: as §1
[14] = tested on: Mus musculus; experiment: Inverse agonist activity was evaluated by Mouse pentylenetetrazole (PTZ) proconvulsant activity test at 3.53-11.93 mg/kg by peroral administration of 90 mg/kg convulsive dose of PTZ.; assay type: functional; settings: route oral
[15] = tested on: Mus musculus; experiment: Inverse agonist activity was evaluated by Mouse pentylenetetrazole (PTZ) proconvulsant activity test at 4.54-12.28 mg/kg by administering 75 mg/kg convulsive dose of PTZ, 1 hr after oral administration of test compound; assay type: functional; outline: as §1
[16] = tested on: Mus musculus; experiment: Inverse agonist activity was evaluated by Mouse pentylenetetrazole (PTZ) proconvulsant activity test; by peroral administration of 90 mg/kg convulsive dose of PTZ; inactive to 10 mg/kg administered intravenously; assay type: functional, organism-based

Compound | ED50 [1] [mg/kg] | Ki [2] [nM] | also measured
Cc1cc(-c2nc3c(cnc4ccc(Cl)cc43)[nH]2)on1 | 10.6 | 0.5 | 
Cc1cc(-c2nc3c(cnc4cc(F)ccc43)[nH]2)on1 | 5.15 | 1.4 | 
CN1C(=O)CN=C(c2ccccc2)c2cc(Cl)ccc21 [DIAZEPAM] |  |  | ED50 [3]: 0.67 mg/kg
c1cc(-c2nc3c4c(ncc3[nH]2)CCC4)no1 |  | 5.3 | ED50 [4]: 9.22 mg/kg; ED50 [5]: 4.72 mg/kg
c1ccc(-c2nc3c(cnc4ccccc43)[nH]2)cc1 |  | 22 | 
Cc1cc(-c2nc3c4c(ncc3[nH]2)CCCC4)on1 | 8.12 | 2.2 | 
Cc1cc(-c2nc3c(cnc4ccc(F)cc43)[nH]2)on1 | 5.41 | 1.1 | 
Cc1cc(-c2nc3c(cnc4cccc(F)c43)[nH]2)on1 | 4.86 | 4.9 | 
COc1ccc2[nH]cc3nc(-c4ccon4)nc-3c2c1 |  | 0.5 | Animals affected [6]: 25%; ED50 [7]: 31.5 mg/kg
Clc1cccc2c1ncc1[nH]c(-c3ccon3)nc12 |  | 524 | Animals affected [8]: inactive; ED50 [9]: inactive
Cc1cc(-c2nc3c(cnc4c(F)cccc43)[nH]2)on1 |  | 302 | ED50 [9]: inactive
Fc1cccc2c1ncc1[nH]c(-c3ccon3)nc12 |  | 40 | Animals affected [10]: 37.5%
c1ccc2c(c1)ncc1[nH]c(-c3ccon3)nc12 |  | 0.6 | ED50 [11]: 10.1 mg/kg; ED50 [12]: inactive
c1cc(-c2nc3c4c(ncc3[nH]2)CCCC4)no1 |  | 1.2 | Animals affected [8]: inactive; ED50 [9]: inactive
O=C1C2C=Nc3ccccc3C2=NN1c1ccccc1 (centres undefined) [CGS-8216] |  |  | ED50 [13]: 25 mg/kg
CCc1cc(-c2nc3c(cnc4ccccc43)[nH]2)on1 | 13.5 | 1.2 | 
Clc1cccc2[nH]cc3nc(-c4ccon4)nc-3c12 |  | 7.8 | ED50 [14]: 5.95 mg/kg; ED50 [15]: 7.21 mg/kg
c1ccc2c(c1)ncc1[nH]c(-c3ccno3)nc12 |  | 1 | ED50 [13]: 1.94 mg/kg; ED50 [16]: inactive; ED50 [9]: inactive
c1csc(-c2nc3c[nH]c4ccccc4c-3n2)c1 |  | 1.7 | 
Cc1cc(-c2nc3c4c(ncc3[nH]2)CCC4)on1 | 5.97 | 14.6 | 
